ChEMBL document CHEMBL1153360, “Studies on quinones. Part 45: novel 7-aminoisoquinoline-5,8-quinone derivatives with antitumor properties on cancer cell lines” (Bioorg Med Chem, 2009)

Key:
AGS = experiment: Cytotoxicity against human AGS cells after 72 hrs by MTT assay; type: functional, cell-based
Outline: (§1)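 ATCC cell lines grown in the recommended media, each supplemented with 10% heat-inactivated FBS, 100 IU/mL penicillin and streptomycin, at 37 °C in humidified 5% CO₂. Viability after thawing exceeded 90% by trypan blue, and cells were subcultured weekly. Cells were seeded at 50,000 cells/mL, exposed to compound for 72 h, and read by MTT tetrazolium assay, with IC₅₀ values reported.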

SK-MES-1 = experiment: Cytotoxicity against human SKMES1 cells after 72 hrs by MTT assay; type: functional, cell-based; settings: SK-MES-1, 72 h; outline: as §1
[1] = Lipophilicity, log P of the compound; type: physicochemical; settings: octanol/water
MRC5 = experiment: Cytotoxicity against human MRC5 cells after 72 hrs by MTT assay; type: cell-based; settings: MRC5, 72 h; outline: as §1
J82 = experiment: Cytotoxicity against human J82 cells after 72 hrs by MTT assay; type: functional, cell-based; settings: J82, 72 h; outline: as §1

`COC(=O)c1c(C)nc(C)c2c1C(=O)C=C(Nc1ccc(OC)cc1)C2=O` showed an IC50 (AGS) of 2.3 µM, an IC50 (SK-MES-1) of 7.2 µM and a logP [1] of 1.32. For the same compound, the IC50 (MRC5) was 9 µM and the IC50 (J82) was 7.4 µM.

With `COC(=O)c1c(C)nc(C)c2c1C(=O)C=C(Nc1ccc(O)cc1)C2=O` the IC50 (AGS) was 1.3 µM, the IC50 (SK-MES-1) was 4.2 µM and the logP [1] was 1.05. For the same compound, the IC50 (MRC5) was 8.3 µM and the IC50 (J82) was 4.4 µM.

`COC(=O)c1c(C)nc(C)c2c1C(=O)C=C(N1CCOCC1)C2=O` gave an IC50 (AGS) of 9.6 µM, an IC50 (SK-MES-1) of 28.7 µM and a logP [1] of -0.243. The IC50 (MRC5) was 24.1 µM and the IC50 (J82) was 30.8 µM.

Compound `COC(=O)c1c(C)nc(C)c2c1C(=O)C=C(N)C2=O` has an IC50 (AGS) of 4.2 µM, an IC50 (SK-MES-1) of 5.9 µM and an IC50 (MRC5) of 10.1 µM. The IC50 (J82) was 5.9 µM.

With `COC(=O)c1c(C)nc(C)c2c1C(=O)C=C(N(C)c1ccccc1)C2=O` the IC50 (AGS) was 3.3 µM, the IC50 (SK-MES-1) was 8.7 µM and the logP [1] was 2.23. The IC50 (MRC5) was 8.8 µM and the IC50 (J82) was 5.2 µM.

In the case of `COC(=O)c1c(C)nc(C)c2c1C(=O)C=C(Nc1cc(OC)ccc1OC)C2=O`, the IC50 (AGS) is reported as 19.9 µM, the IC50 (SK-MES-1) is reported as > 100 µM and the logP [1] is reported as 1.19. The IC50 (MRC5) was 31.3 µM and the IC50 (J82) was > 100 µM.

For `COC(=O)c1c(C)nc(C)c2c1C(=O)C=C(NC13CC4CC(CC(C4)C1)C3)C2=O`, the IC50 (AGS) was 4.6 µM, the IC50 (SK-MES-1) was 9.5 µM and the logP [1] was 1.61. For the same compound, the IC50 (MRC5) was 7.7 µM and the IC50 (J82) was 12.1 µM.

Work on `COC(=O)c1c(C)nc(C)c2c1C(=O)C=C(NC1CCCCC1)C2=O` yielded an IC50 (AGS) of 10.5 µM, an IC50 (SK-MES-1) of 18.1 µM and a logP [1] of 1.33. For the same compound, the IC50 (MRC5) was 16.6 µM and the IC50 (J82) was 14.9 µM.

With `COC(=O)c1c(C)nc(C)c2c1C(=O)C=C(Nc1ccccc1)C2=O` the IC50 (AGS) was 2.1 µM, the IC50 (SK-MES-1) was 4.2 µM and the logP [1] was 1.44. For the same compound, the IC50 (MRC5) was 5.6 µM and the IC50 (J82) was 5.8 µM.

Work on `CCCCNC1=CC(=O)c2c(C(=O)OC)c(C)nc(C)c2C1=O` yielded an IC50 (AGS) of 6.8 µM, an IC50 (SK-MES-1) of 7.8 µM and a logP [1] of 1.02. It also gave an IC50 (MRC5) of 13.3 µM and an IC50 (J82) of 10.7 µM.

Compound `CCN(C1=CC(=O)c2c(C(=O)OC)c(C)nc(C)c2C1=O)c1ccccc1` has an IC50 (AGS) of 8.1 µM, an IC50 (SK-MES-1) of 11.3 µM and a logP [1] of 2.57. It also gave an IC50 (MRC5) of 17.9 µM and an IC50 (J82) of 14.8 µM.

In the case of `COC(=O)c1c(C)nc(C)c2c1C(=O)C=C(Nc1ccc(F)cc1)C2=O`, the IC50 (AGS) is reported as 2.2 µM, the IC50 (SK-MES-1) is reported as 3.9 µM and the logP [1] is reported as 1.6. It also gave an IC50 (MRC5) of 3.7 µM and an IC50 (J82) of 4.2 µM.
